Assay results: ChEMBL document CHEMBL1687941 (J Med Chem, 2011); call rule not given here

What was measured:
Aminopeptidase N = molecular target: T1, Aminopeptidase N (Plasmodium falciparum FcB1/Columbia, UniProt O96935); assay: Inhibition of Plasmodium falciparum recombinant M1-aminopeptidase expressed in Escherichia coli after 40 mins uisng fluorogenic substrate L-Leucyl-7-amido-40-methylcoumarin by fluorescence spectrophotometry
T1 sequence (O96935 whole entry): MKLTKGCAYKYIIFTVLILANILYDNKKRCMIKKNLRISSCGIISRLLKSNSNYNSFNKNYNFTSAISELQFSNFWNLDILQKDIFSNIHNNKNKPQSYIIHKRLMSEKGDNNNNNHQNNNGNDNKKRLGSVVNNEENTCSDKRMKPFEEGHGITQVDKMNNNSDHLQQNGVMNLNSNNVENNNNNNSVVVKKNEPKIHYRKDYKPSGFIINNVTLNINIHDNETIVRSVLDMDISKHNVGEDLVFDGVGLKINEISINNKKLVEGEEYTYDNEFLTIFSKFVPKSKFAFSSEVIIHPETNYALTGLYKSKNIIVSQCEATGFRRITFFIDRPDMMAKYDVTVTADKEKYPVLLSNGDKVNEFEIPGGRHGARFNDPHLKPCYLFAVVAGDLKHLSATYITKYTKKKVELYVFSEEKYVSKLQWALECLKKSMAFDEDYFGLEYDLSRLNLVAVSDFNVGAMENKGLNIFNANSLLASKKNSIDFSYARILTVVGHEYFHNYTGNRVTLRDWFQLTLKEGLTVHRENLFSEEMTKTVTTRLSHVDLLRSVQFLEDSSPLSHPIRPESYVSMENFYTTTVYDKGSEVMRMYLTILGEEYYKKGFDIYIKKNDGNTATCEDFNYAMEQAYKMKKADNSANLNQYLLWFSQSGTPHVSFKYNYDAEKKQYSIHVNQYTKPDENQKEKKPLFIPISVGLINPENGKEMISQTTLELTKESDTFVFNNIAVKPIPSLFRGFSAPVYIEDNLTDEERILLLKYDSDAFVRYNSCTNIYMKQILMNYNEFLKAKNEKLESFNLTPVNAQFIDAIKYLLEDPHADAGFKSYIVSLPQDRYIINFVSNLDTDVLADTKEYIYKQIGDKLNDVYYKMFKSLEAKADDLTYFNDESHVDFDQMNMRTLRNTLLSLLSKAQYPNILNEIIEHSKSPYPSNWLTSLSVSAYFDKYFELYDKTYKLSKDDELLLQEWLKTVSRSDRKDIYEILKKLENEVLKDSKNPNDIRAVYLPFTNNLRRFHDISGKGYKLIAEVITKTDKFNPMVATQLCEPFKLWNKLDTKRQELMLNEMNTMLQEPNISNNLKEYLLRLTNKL
Method in brief: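 Recombinant PfA-M1 expressed in E. coli, 0.9 nM, in 50 mM HEPES pH 7.5, 100 mM NaCl, 0.1% Triton X-100. Ki by Dixon plots (1/rate vs [I]) and secondary plots vs 1/[S]. Competitive mode checked with a/v vs i plots.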

Plasmodium falciparum = assay: Antimalarial activity against Plasmodium falciparum 3D7 infected-erythrocytes after 72 hrs by SYBR green fluorescence method; assay type: functional, organism-based; details: 3D7, 72 h
Method in brief: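 P. falciparum 3D7 grown in erythrocytes at 4% hematocrit in RPMI 1640 with 20 mM HEPES, 32 mM NaHCO3, 10% Albumax II. Serial dilutions added to phenol red-free culture at 0.5% starting parasitemia, in triplicate, for 72 h at 37 °C. Lysis buffer with saponin, Triton X and SYBR Green I then added for 1 h at room temperature. Fluorescence read as parasite growth, and IC50 derived.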

| Ki (Aminopeptidase N) | IC50 (Plasmodium falciparum) | SMILES | Ki (Aminopeptidase N; read-out: Ki) |
| --- | --- | --- | --- |
| Not Active | > 50 µM | CC(C)C[C@H](NC(=O)[C@@H](O)[C@H](N)Cc1ccc(-c2ccccc2)cc1)C(=O)O |  |
|  |  | N[C@H](Cc1ccccc1)[C@H](O)C(=O)N[C@@H](CCCCNC(=O)OCc1ccccc1)C(=O)O | 1.45 µM |
| Not Active | > 50 µM | CC(C)C[C@H](NC(=O)[C@@H](O)[C@H](N)CC(C)C)C(=O)O |  |
|  | 6.4 µM | COc1ccc(C[C@@H](N)[C@H](O)C(=O)N[C@@H](CC(C)C)C(=O)O)cc1 |  |
| Not Active | > 50 µM | CC(C)C[C@H](NC(=O)[C@@H](O)[C@H](N)C(c1ccccc1)c1ccccc1)C(=O)O |  |
|  |  | CCCC[C@H](NC(=O)[C@@H](O)[C@H](N)Cc1ccccc1)C(=O)O | 0.9 µM |
|  | 29 µM | CC(C)C[C@H](NC(=O)[C@@H](O)[C@H](N)Cc1ccc(OCc2ccccc2)cc1)C(=O)O |  |
|  | > 50 µM | CCCC[C@@H](N)[C@H](O)C(=O)N[C@@H](CC(C)C)C(=O)O | 5.3 µM |
|  | 3.2 µM | CC(C)C[C@H](NC(=O)[C@@H](O)[C@H](N)Cc1ccccc1)C(=O)O [UBENIMEX] |  |

| SMILES | Ki (Aminopeptidase N) | IC50 (Plasmodium falciparum) | Ki (Aminopeptidase N; read-out: Ki) |
| --- | --- | --- | --- |
| CC(C)C[C@H](NC(=O)[C@@H](O)[C@H](N)Cc1ccc2ccccc2c1)C(=O)O |  | > 50 µM | 3 µM |
